Measured values from article PMC9893515 (Bioorganic chemistry, 2021).

Biological target: T1, recombinant human TDP2 (Homo sapiens, UniProt O95551)
T1 sequence (O95551 1-362): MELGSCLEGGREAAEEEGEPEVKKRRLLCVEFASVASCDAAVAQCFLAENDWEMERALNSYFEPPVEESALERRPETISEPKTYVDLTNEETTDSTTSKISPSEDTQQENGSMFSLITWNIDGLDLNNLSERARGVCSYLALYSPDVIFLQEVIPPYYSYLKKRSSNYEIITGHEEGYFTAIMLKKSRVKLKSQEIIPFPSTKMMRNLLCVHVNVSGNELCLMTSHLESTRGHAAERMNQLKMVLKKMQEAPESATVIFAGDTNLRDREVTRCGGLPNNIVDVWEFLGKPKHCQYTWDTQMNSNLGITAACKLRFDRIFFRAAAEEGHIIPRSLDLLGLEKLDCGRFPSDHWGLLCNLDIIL
Test: Recombinant TDP2 assay
Format: biochemical
Conditions: not given
In short: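 Human recombinant TDP2 (25 pM) with 1 nM 18-mer 5'-phosphotyrosyl ssDNA, 3'-α32P-cordycepin-labelled. Reaction ran 15 min at room temperature in Tris-HCl pH 7.5, KCl, MgCl2, EDTA, DTT, BSA and Tween 20. Stopped with formamide loading buffer, then 16% denaturing PAGE and phosphorimaging densitometry of product. […] IC50 is 50% enzyme inhibition.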

Compound	IC50 [µM]
CCOC(=O)c1noc2c1C(=O)c1cnccc1C2=O [Compound 50, Ethyl-4,9-dioxo-4,9-dihydroisoxazolo[5,4-g]isoquinoline-3-carboxylate]	5.4 ± 0.8
CCOC(=O)c1noc2c1C(=O)c1ccncc1C2=O [Compound 51, Ethyl 4,9-dioxo-4,9-dihydroisoxazolo[4,5-g]isoquinoline-3-carboxylate]	12 ± 2.4
CC(C)(C)OC(=O)c1noc2c1C(=O)c1ncccc1C2=O [Compound 54, Tert-butyl 4,9-dioxo-4,9-dihydroisoxazolo[5,4-g]quinoline-3-carboxylate]	3.1 ± 0.43
CC(C)(C)OC(=O)c1noc2c1C(=O)c1cccnc1C2=O [Compound 55, Tert-butyl 4,9-dioxo-4,9-dihydroisoxazolo[4,5-g]quinoline-3-carboxylate]	3.3 ± 0.65
O=C(OCCc1ccc(Cl)cc1)c1noc2c1C(=O)c1ncccc1C2=O [Compound 56, 4-chlorophenethyl 4,9-dioxo-4,9-dihydroisoxazolo[5,4-g]quinoline-3-carboxylate]	15 ± 1.3
O=C(OCCc1ccc(Cl)cc1)c1noc2c1C(=O)c1cccnc1C2=O [Compound 57, 4-chlorophenethyl 4,9-dioxo-4,9-dihydroisoxazolo[4,5-g]quinoline-3-carboxylate]	9.9 ± 2.2
O=C(OCC(F)(F)F)c1noc2c1C(=O)c1cccnc1C2=O [Compound 59, 2,2,2-Trifluoroethyl 4,9-dioxo-4,9-dihydroisoxazolo[4,5-g]quinoline-3-carboxylate]	14 ± 2.9
N#CCCOC(=O)c1noc2c1C(=O)c1cccnc1C2=O [Compound 60, 2-Cyanoethyl 4,9-dioxo-4,9-dihydroisoxazolo[4,5-g]quinoline-3-carboxylate]	10 ± 1.48
O=C(OCCc1cccc(F)c1)c1noc2c1C(=O)c1cccnc1C2=O [Compound 61, 3-Fluorophenethyl 4,9-dioxo-4,9-dihydroisoxazolo[4,5-g]quinoline-3-carboxylate]	8.7 ± 0.54
O=C(OCCc1ccc([N+](=O)[O-])cc1)c1noc2c1C(=O)c1cccnc1C2=O [Compound 62, 4-Nitrophenethyl 4,9-dioxo-4,9-dihydroisoxazolo[4,5-g]quinoline-3-carboxylate]	11 ± 3.8
O=C1c2ncccc2C(=O)c2c(COc3ccccc3)noc21 [Compound 65, 3-(Phenoxymethyl) isoxazolo[4,5-g]quinoline-4,9-dione]	0.82 ± 0.28
CS(=O)(=O)c1ccc(OCc2noc3c2C(=O)c2cccnc2C3=O)cc1 [Compound 67, 3-((4-(Methylsulfonyl)phenoxy)methyl)isoxazolo[4,5-g]quinoline-4,9-dione]	0.99 ± 0.13
N#Cc1ccc(OCc2noc3c2C(=O)c2cccnc2C3=O)cc1 [Compound 68, 4-((4,9-Dioxo-4,9-dihydroisoxazolo[4,5-g]quinolin-3-yl)methoxy)benzonitrile]	0.74 ± 0.25
N#Cc1ccc(OCc2noc3c2C(=O)c2cccnc2C3=O)cc1F [Compound 69, 4-((4,9-Dioxo-4,9-dihydroisoxazolo[4,5-g]quinolin-3-yl)methoxy)-2-fluorobenzonitrile]	0.96 ± 0.2
COc1ccc(-c2noc3c2C(=O)c2cccnc2C3=O)cc1OC [Compound 70, 3-(3,4-Dimethoxyphenyl)isoxazolo[4,5-g]quinoline-4,9-dione]	0.46 ± 0.15
N#Cc1ccc(-c2noc3c2C(=O)c2cccnc2C3=O)c(F)c1 [Compound 71, 4-(4,9-Dioxo-4,9-dihydroisoxazolo[4,5-g]quinolin-3-yl)-3-fluorobenzonitrile]	0.74 ± 0.25

Same assay, conditions: read-out: TDP2 inhibitory activity IC50; mean ± SD from at least three independent experiments; recombinant TDP2

Compound	IC50 [µM]
CCOC(=O)c1noc2c1C(=O)c1nccnc1C2=O [Compound 52, Ethyl-4,9-dioxo-4,9-dihydroisoxazolo[4,5-g]quinoxaline-3-carboxylate]	9.3 ± 2.7
O=C(OCCOC12CC3CC(CC(C3)C1)C2)c1noc2c1C(=O)c1cccnc1C2=O [Compound 63, 2-(((3 s,5s,7s)-Adamantan-1-yl)oxy)ethyl 4,9-dioxo-4,9-dihydroisoxazolo[4,5-g]quinoline-3-carboxylate]	20 ± 0.18
O=C1c2ncccc2C(=O)c2c(COc3ccccc3Cl)noc21 [Compound 66, 3-((2-Chlorophenoxy)methyl)isoxazolo[4,5-g]quinoline-4,9-dione]	0.94 ± 0.24
Ethyl 2-isopropyl-4,9-dioxo-4,9-dihydrofuro[2,3-g]quinoline-3-carboxylate [Compound 37]	37 ± 2
Ethyl 2-isopropyl-4,9-dioxo-4,9-dihydrofuro[3,2-g]quinoline-3-carboxylate [Compound 38]	> 111
